The record followed here is ChEMBL document CHEMBL1123901, “Inhibition of delayed hypersensitivity reactions by cinnamyl 1-thioglycosides” (J Med Chem, 1987).

What is called pIC50 is −log10 of the IC50, conventionally taken in molar units. Read a low pIC50 as a high IC50.

SMILES strings stand for the structures. pIC50: −log10 of the molar value.

Holding throughout (format): functional
The species entered for assay [1] is Cavia porcellus. Briefly: Effect on guinea pig T cell proliferation was tested by measuring the incorporation of [3H]-thymidine uptake at the concentration of 0 uM. A digest of the protocol: (§1)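 Strain 2 female guinea pigs were immunized with 100 μg OVA in CFA split over the footpads. At day 14 they received mineral oil ip, and the exudate was collected 4 days later. T cells were enriched on nylon wool. 2×10^5 cells per well were cultured with 10% irradiated (2100 rads) exudate cells, OVA (10 μg/mL) and compound, for 72 h at 37 °C in 5% CO2. [3H]thymidine (1 μCi) was added 18-24 h before harvest. Triplicate wells; mean Δcpm ± SD.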

The species named for assay [2] is Cavia porcellus. Description: Effect on guinea pig T cell proliferation was tested by measuring the incorporation of [3H]thymidine uptake at the concentration of 500 uM. A digest of the protocol:
as §1

For assay [3], the species on record is Cavia porcellus. Briefly: Effect on guinea pig T cell proliferation was tested by measuring the incorporation of [3H]thymidine uptake at the concentration of 750 uM. The gist of the method:
as §1

The species entered for assay [4] is Cavia porcellus. Briefly: Effect on guinea pig T cell proliferation was tested by measuring the incorporation of [3H]thymidine uptake at the concentration of 10 uM. The gist of the method: as §1
Assay [5] is filed under the species Cavia porcellus. Description: Effect on guinea pig T cell proliferation was tested by measuring the incorporation of [3H]thymidine uptake at the concentration of 1000 uM. A digest of the protocol: as §1
For assay [6], the species on record is Cavia porcellus. Description: Effect on guinea pig T cell proliferation was tested by measuring the incorporation of [3H]thymidine uptake at the concentration of 250 uM. The gist of the method:
as §1

The species entered for assay [7] is Cavia porcellus. Description: Effect on guinea pig T cell proliferation was tested by measuring the incorporation of [3H]-thymidine uptake at the concentration of 100 uM. A digest of the protocol: as §1
The species entered for assay [8] is Cavia porcellus. Briefly: Inhibitory activity against [3H]thymidine uptake by cinnamyl 1-thioglycosides in guinea pig T cell proliferation. A digest of the protocol: as §1
The species entered for assay [9] is Cavia porcellus. Description: [3H]thymidine uptake was determined by liquid scintillation spectroscopy in 3 treated Macrophages plus OVA (10 ug/mL). The gist of the method:
(§2)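 Guinea pig PELs and irradiated (2100 rads) exudate macrophages were each preincubated with compound (1 mM or 500 μM, depending on agent) for 18 h at 37 °C, then washed. Macrophages were pulsed with OVA 100 μg/mL for 1 h at 37 °C and washed. Cells were viability-adjusted by trypan blue and mixed, with or without OVA 10 μg/mL. Culture ran 72 h at 37 °C with [3H]thymidine read by scintillation, as mean Δcpm × 10^-3.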

The species named for assay [10] is Cavia porcellus. Briefly: [3H]thymidine uptake was determined by liquid scintillation spectroscopy in compound 2 treated Macrophages. A digest of the protocol:
as §2

The species named for assay [11] is Cavia porcellus. Description: [3H]thymidine uptake was determined by liquid scintillation spectroscopy in OVA pulsed compound 21 pretreated Macrophages pretreated with 500 uM of 21 at 37 degree C for 18 h. A digest of the protocol:
as §2

The species named for assay [12] is Cavia porcellus. Description: [3H]thymidine uptake was determined by liquid scintillation spectroscopy in ovalbumin pulsed Macrophages. A digest of the protocol: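 Pretreatment protocol. Strain 2 female guinea pigs immunized with OVA in CFA (100 μg OVA; 0.1 mL/foot); mineral oil given ip at day 14, peritoneal exudate collected 4 days later. Nylon-wool-enriched T cells (PELs) and irradiated (2100 rads) exudate macrophages each incubated with sugar derivative 18 h at 37 °C, then washed. Macrophages pulsed with OVA 100 μg/mL for 1 h at 37 °C and washed. Viability adjusted by trypan blue; populations mixed and cultured 72 h at 37 °C. [3H]thymidine (1 μCi) added 18-24 h before harvest; read by liquid scintillation as mean Δcpm ×10^-3.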

For assay [13], the species on record is Cavia porcellus. Briefly: [3H]-Thymidine uptake was determined by liquid scintillation spectroscopy in OVA pulsed Macrophages pretreated with 500 uM of 21 at 37 degree C for 18 h. A digest of the protocol:
as §2

For assay [14], the species on record is Cavia porcellus. Description: [3H]-Thymidine uptake was determined by liquid scintillation spectroscopy in compound 21 treated Macrophages pretreated with 500 uM of 21 at 37 degree C for 18 h. The gist of the method: as §2
Assay [15] is filed under the species Cavia porcellus. Description: [3H]-Thymidine uptake was determined by liquid scintillation spectroscopy in ovalbumin (OVA) pulsed compound 2 treated Macrophages. The gist of the method: as §2
The species named for assay [16] is Cavia porcellus. Description: [3H]thymidine uptake was determined by liquid scintillation spectroscopy in Macrophages. A digest of the protocol: as §2
For assay [17], the species on record is Cavia porcellus. Description: [3H]-Thymidine uptake was determined by liquid scintillation spectroscopy in compound 21 pretreated Macrophages plus OVA (ug/mL) pretreated with 500 uM of 21 at 37 degree C for 18 h. A digest of the protocol: as §2
For assay [18], the species on record is Cavia porcellus. Briefly: [3H]-Thymidine uptake was determined by liquid scintillation spectroscopy in Macrophages pretreated with 500 uM 21 at 37 degree C for 18 h. The gist of the method:
as §2

The species named for assay [19] is Cavia porcellus. Briefly: [3H]-Thymidine uptake was determined by liquid scintillation spectroscopy in 21 pretreated OVA pulsed Macrophages plus OVA (10 ug/mL) pretreated with 500 uM of 21 at 37 degree C for 18 h. The gist of the method: as §2
The species entered for assay [20] is Cavia porcellus. Briefly: [3H]thymidine uptake was determined by liquid scintillation spectroscopy in compound 21 pretreated OVA pulsed Macrophages plus OVA (10 ug/mL). A digest of the protocol:
as §2

With `CC(=O)NCC1OC(SC/C=C/c2ccccc2)C(O)C(O)C1O` (stereo not drawn), the Activity in assay [1] was 79.8 Δcpm x10e-3; in [2], 39.3 Δcpm x10e-3; in assay [3] it was 38.8 Δcpm x 10^-3; in assay [4], 70.7 Δcpm x10e-3; in [5] it was 36 Δcpm x10e-3; in [6], 52.9 Δcpm x10e-3. Also, the Activity in [7] was 66.6 Δcpm x10e-3.
Turning to `OCC1OC(SCCCc2ccccc2)C(O)C(O)C1O` (stereo not drawn), the Activity in assay [1] was 72.8 Δcpm x10e-3; in [2], 34.2 Δcpm x10e-3; in assay [3], 18.5 Δcpm x 10^-3; in assay [4], 70.3 Δcpm x10e-3; in assay [5] it was 0 Δcpm x10e-3; in assay [6], 39.7 Δcpm x10e-3. For the same compound, the Activity in assay [7] was 59 Δcpm x10e-3. Moreover, the pIC50 in assay [8] (Cavia porcellus, T-cell, 72 h) was 3.40.
For the compound `NCC1OC(SC/C=C/c2ccccc2)C(O)C(O)C1O` (stereo not drawn), the Activity in assay [1] is 81 Δcpm x10e-3; in assay [2] it was 1.23 Δcpm x10e-3; in assay [3], 0.02 Δcpm x 10^-3; in assay [4], 120 Δcpm x10e-3; in assay [5], 0.01 Δcpm x10e-3; in [6] it was 71.1 Δcpm x10e-3. Moreover, the Activity in assay [7] was 101 Δcpm x10e-3.
Regarding `CC1OC(SC/C=C/c2ccccc2)C(O)C(O)C1O` (stereo in doubt; 21), the “Delta cpm x10e-3” value was determined as 14.22 in [9]; 2.26 in assay [10]; 2.63 in assay [11]; 45.43 in [12]; 29.03 in assay [13]; 1.62 in [14]. In addition, the “Delta cpm x10e-3” value in assay [15] was determined as 13.97; in [16], 1.46; in [17], 2.63; in assay [18], 1.34; in [19], 3.82; in [20] it was 11.14. In addition, the Activity in assay [1] was 89.1 Δcpm x10e-3; in [2] it was 0.11 Δcpm x10e-3; in assay [3], 0 Δcpm x 10^-3; in [4], 86.5 Δcpm x10e-3; in [5], 0 Δcpm x10e-3; in assay [6], 26.7 Δcpm x10e-3. The Activity in assay [7] is 66.3 Δcpm x10e-3. In assay [8] (t-cell), this compound gave a pIC50 of 3.99.
Take `COCC1OC(SC/C=C/c2ccccc2)C(O)C(O)C1O` (stereo not drawn): the Activity in [1] is 88 Δcpm x10e-3; in assay [2] it was 0 Δcpm x10e-3; in [3], 0 Δcpm x 10^-3; in assay [4] it was 97 Δcpm x10e-3; in assay [5] it was 0 Δcpm x10e-3; in [6] it was 1.23 Δcpm x10e-3. Besides, the Activity in assay [7] was 36.2 Δcpm x10e-3. Also, in assay [8] (Cavia porcellus, T-cell, 72 h), the pIC50 is 4.39.
For the compound `OCC1OC(OCC2OC(SCC=Cc3ccccc3)C(O)C(O)C2O)C(O)C(O)C1O` (stereo not drawn), the Activity in assay [1] is 86.9 Δcpm x10e-3; in assay [2] it was 28.9 Δcpm x10e-3; in assay [3], 13.04 µM; in assay [4] it was 64.2 Δcpm x10e-3; in [5], 3.85 Δcpm x10e-3; in assay [6], 34.1 Δcpm x10e-3. Also, the Activity in assay [7] was 54.9 Δcpm x10e-3. Besides, the pIC50 in assay [8] (Cavia porcellus, T-cell) was 3.47.
